Reference: ChEMBL document CHEMBL2040709, “Synthesis, antidepressant and antimicrobial activities of some novel stearic acid analogues” (2012)

Columns and labels:
Format in all cases: functional
[1] = tested on: Mus musculus; test: Antidepressant activity in Swiss albino mouse assessed as decrease in immobility time at 30 mg/kg, ip administered 30 mins before test measured for 4 mins of total 6 mins test by forced swim test; settings: route intraperitoneal
Procedure, shortened: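 Forced swim test in inbred male Swiss albino mice (20–30 g), groups of 6, acclimatised one week. The 30 mg/kg dose was suspended in 0.5% CMC and given i.p. 30 min before the test; controls received vehicle. Mice swam singly in a glass tank with 15 cm water at 25 ± 3 °C. Immobility was timed over the last 4 min of a 6 min session. Dunnett's test was applied.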

[2] = tested on: Mus musculus; test: Antidepressant activity in Swiss albino mouse assessed as increase in dopamine level in brain at 30 mg/kg, ip by HPLC analysis; settings: route intraperitoneal
[3] = tested on: Staphylococcus aureus; test: Antibacterial activity against Staphylococcus aureus at 500 ug/ml after 24 hrs by agar disc diffusion method; settings: read-out: DIZ
Procedure, shortened: (§1)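 Agar disc diffusion on nutrient agar plates surface-spread with standard inoculum ([…], 0.5 McFarland). Whatman No.1 paper discs (6 mm, dry-heat sterilised 140 °C, 1 h) were soaked in test compound at two concentrations (500 and 1000, as tabulated). DMSO-only discs and solvent/growth controls were included. Plates were inverted and incubated 24 h at 37 °C. Zones of inhibition were measured, and percentage potency was calculated per Indian Pharmacopoeia.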

[4] = tested on: Staphylococcus aureus; test: Antibacterial activity against Staphylococcus aureus at 1000 ug/ml after 24 hrs by agar disc diffusion method; settings: read-out: DIZ; procedure, shortened: as §1
[5] = tested on: Pseudomonas aeruginosa; test: Antibacterial activity against Pseudomonas aeruginosa at 500 ug/ml after 24 hrs by agar disc diffusion method; settings: read-out: DIZ; procedure, shortened: as §1
[6] = tested on: Pseudomonas aeruginosa; test: Antibacterial activity against Pseudomonas aeruginosa at 1000 ug/ml after 24 hrs by agar disc diffusion method; settings: read-out: DIZ; procedure, shortened: as §1
[7] = tested on: Escherichia coli; test: Antibacterial activity against Escherichia coli at 500 ug/ml after 24 hrs by agar disc diffusion method; settings: read-out: DIZ; procedure, shortened: as §1
[8] = tested on: Escherichia coli; test: Antibacterial activity against Escherichia coli at 1000 ug/ml after 24 hrs by agar disc diffusion method; settings: read-out: DIZ; procedure, shortened: as §1
[9] = tested on: Bacillus subtilis; test: Antibacterial activity against Bacillus subtilis at 500 ug/ml after 24 hrs by agar disc diffusion method; settings: read-out: DIZ; procedure, shortened: as §1
[10] = tested on: Bacillus subtilis; test: Antibacterial activity against Bacillus subtilis at 1000 ug/ml after 24 hrs by agar disc diffusion method; settings: read-out: DIZ; procedure, shortened: as §1
[11] = tested on: Staphylococcus aureus; test: Antibacterial activity against Staphylococcus aureus at 500 to 1000 ug/ml after 24 hrs by agar disc diffusion method; procedure, shortened: as §1
[12] = tested on: Pseudomonas aeruginosa; test: Antibacterial activity against Pseudomonas aeruginosa at 500 to 1000 ug/ml after 24 hrs by agar disc diffusion method; procedure, shortened: as §1
[13] = tested on: Escherichia coli; test: Antibacterial activity against Escherichia coli at 500 to 1000 ug/ml after 24 hrs by agar disc diffusion method; procedure, shortened: as §1
[14] = tested on: Bacillus subtilis; test: Antibacterial activity against Bacillus subtilis at 500 to 1000 ug/ml after 24 hrs by agar disc diffusion method; procedure, shortened: as §1
[15] = tested on: Candida albicans; test: […] at 500 ug/ml after 24 hrs by agar disc diffusion method; settings: read-out: DIZ; procedure, shortened: as §1
[16] = tested on: Candida albicans; test: […] at 1000 ug/ml after 24 hrs by agar disc diffusion method; settings: read-out: DIZ; procedure, shortened: as §1
[17] = tested on: Candida albicans; test: […] at 500 to 1000 ug/ml after 24 hrs by agar disc diffusion method; procedure, shortened: as §1

What does the source list for `CN(C)CCCN1c2ccccc2CCc2ccc(Cl)cc21` [CLOMIPRAMINE]?
Time [1]: 52.97 s; Activity [2]: 0.42 ng/mg

With `CN(C)[C@@H]1C(O)=C(C(N)=O)C(=O)[C@@]2(O)C(O)=C3C(=O)c4c(O)cccc4[C@@](C)(O)[C@H]3C[C@@H]12` [TETRACYCLINE] as the compound, how does the zone of inhibition at 500 µg/mL [3] read?
The zone of inhibition at 500 µg/mL was 18 mm.

What about the zone of inhibition at 1000 µg/mL [4] of the same compound?
The zone of inhibition at 1000 µg/mL was 19 mm.

What about the zone of inhibition at 500 µg/mL [5] of the same compound?
Its zone of inhibition at 500 µg/mL is 16 mm.

What about the zone of inhibition at 1000 µg/mL [6] of the same compound?
Its zone of inhibition at 1000 µg/mL is 22 mm.

What about the zone of inhibition at 500 µg/mL [7] of the same compound?
Its zone of inhibition at 500 µg/mL is 18 mm.

And the zone of inhibition at 1000 µg/mL [8]?
Its zone of inhibition at 1000 µg/mL is 23 mm.

And the zone of inhibition at 500 µg/mL [9]?
The zone of inhibition at 500 µg/mL was 13 mm.

And the zone of inhibition at 1000 µg/mL [10]?
The zone of inhibition at 1000 µg/mL was 20 mm.

How did the zone of inhibition at 500 µg/mL [3] turn out when `CCCCCCCCCCCCCCCCCc1nnc(-c2ccccc2)o1` was run?
Its zone of inhibition at 500 µg/mL is 14 mm.

What about the Time [1] of the same compound?
Its Time is 70 s.

What about the Activity [2] of the same compound?
The Activity was 0.25 ng/mg.

And the zone of inhibition at 1000 µg/mL [4]?
Its zone of inhibition at 1000 µg/mL is 21 mm.

What about the Activity [11] of the same compound?
Its Activity is 94.6%.

What about the zone of inhibition at 500 µg/mL [5] of the same compound?
Its zone of inhibition at 500 µg/mL is 16 mm.

What about the zone of inhibition at 1000 µg/mL [6] of the same compound?
Its zone of inhibition at 1000 µg/mL is 17 mm.

What about the Activity [12] of the same compound?
Its Activity is 60.95%.

And the zone of inhibition at 500 µg/mL [7]?
Its zone of inhibition at 500 µg/mL is 14 mm.

And the zone of inhibition at 1000 µg/mL [8]?
The zone of inhibition at 1000 µg/mL was 18 mm.

What about the Activity [13] of the same compound?
Its Activity is 93.3%.

And the zone of inhibition at 500 µg/mL [9]?
Its zone of inhibition at 500 µg/mL is 13 mm.

What about the zone of inhibition at 1000 µg/mL [10] of the same compound?
The zone of inhibition at 1000 µg/mL was 16 mm.

And the Activity [14]?
The Activity was 75.78%.

And the zone of inhibition at 500 µg/mL [15]?
Its zone of inhibition at 500 µg/mL is 15 mm.

And the zone of inhibition at 1000 µg/mL [16]?
Its zone of inhibition at 1000 µg/mL is 20 mm.

And the Activity [17]?
Its Activity is 56.71%.

Which results are given for `CCCCCCCCCCCCCCCCCc1nnc(-c2ccccc2)n1N`?
zone of inhibition at 500 µg/mL [3]: 13 mm; Time [1]: 68.83 s; Activity [2]: 0.367 ng/mg; zone of inhibition at 1000 µg/mL [4]: 18 mm; Activity [11]: 75.78%; zone of inhibition at 500 µg/mL [5]: 13 mm; zone of inhibition at 1000 µg/mL [6]: 16 mm; Activity [12]: 59.45%; zone of inhibition at 500 µg/mL [7]: 16 mm; zone of inhibition at 1000 µg/mL [8]: 17 mm; Activity [13]: 93.3%; zone of inhibition at 500 µg/mL [9]: 12 mm; zone of inhibition at 1000 µg/mL [10]: 15 mm; Activity [14]: 93.3%; zone of inhibition at 500 µg/mL [15]: 15 mm; zone of inhibition at 1000 µg/mL [16]: 22 mm; Activity [17]: 65.97%

Which results are given for `CCCCCCCCCCCCCCCCCc1nn2c(-c3ccccc3)nnc2s1`?
zone of inhibition at 500 µg/mL [3]: 16 mm; Time [1]: 62.67 s; Activity [2]: 1.455 ng/mg; zone of inhibition at 1000 µg/mL [4]: 17 mm; Activity [11]: 79.35%; zone of inhibition at 500 µg/mL [5]: 15 mm; zone of inhibition at 1000 µg/mL [6]: 19 mm; Activity [12]: 93.88%; zone of inhibition at 500 µg/mL [7]: 16 mm; zone of inhibition at 1000 µg/mL [8]: 19 mm; Activity [13]: 84.08%; zone of inhibition at 500 µg/mL [9]: 13 mm; zone of inhibition at 1000 µg/mL [10]: 16 mm; Activity [14]: 93.88%; zone of inhibition at 500 µg/mL [15]: 15 mm; zone of inhibition at 1000 µg/mL [16]: 19 mm; Activity [17]: 92.57%
